Results on 1 compound are retold here after ChEMBL document CHEMBL3868612, “Discovery of a potent and selective ROMK inhibitor with improved pharmacokinetic properties based on an octahydropyrazino[2,1-c][1,4]oxazine scaffold” (Bioorg Med Chem Lett, 2016).

Data set [1] addresses T1, ATP-sensitive inward rectifier potassium channel 1 (Homo sapiens, UniProt P48048).
T1 sequence (P48048 whole entry): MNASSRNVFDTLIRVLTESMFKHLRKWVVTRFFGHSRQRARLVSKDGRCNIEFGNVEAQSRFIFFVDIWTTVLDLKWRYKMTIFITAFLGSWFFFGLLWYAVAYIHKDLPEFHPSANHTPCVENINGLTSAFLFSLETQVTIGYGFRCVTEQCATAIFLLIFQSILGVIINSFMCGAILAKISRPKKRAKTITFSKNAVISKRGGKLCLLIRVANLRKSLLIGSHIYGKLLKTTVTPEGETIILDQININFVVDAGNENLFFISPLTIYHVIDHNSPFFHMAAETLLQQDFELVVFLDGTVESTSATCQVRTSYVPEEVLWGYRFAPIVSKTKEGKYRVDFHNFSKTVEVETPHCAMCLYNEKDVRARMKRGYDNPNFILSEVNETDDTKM
Briefly: Inhibition of human ROMK expressed in CHO cells after 6 mins at -70 mV holding potential by electrophysiology method. Type of data set: cell-based.

Data set [2] can be described thus: Stability in human hepatocytes assessed as compound remaining at 90 mins. Format: ADME, cell-based, Hepatocyte. As to conditions: read-out: Stability.
Data set [3] relates to Rattus norvegicus. In words: Antihypertensive activity in […] rat model assessed as increase in diuresis at 10 mg/kg, po qd measured on day 1 post dose relative to control. Format: functional. Summed up:
(§1)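 Spontaneously hypertensive rats dosed orally once daily for 3 days at 3, 10 and 30 mg/kg (reference diuretic at 25 mg/kg); 24 h urine output on day 1 expressed as fold increase over vehicle-treated rats; n = 5 per group.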

Data set [4] deals with Sodium channel protein type 5 subunit alpha (Homo sapiens, UniProt Q14524). Briefly: Inhibition of Nav1.5 (unknown origin).
A short description of data set [5]: Half life in rhesus monkey at 1 mg/kg, iv or 2 mg/kg, po administered qd. Format: ADME, organism-based, Macaca mulatta. Conditions: in vivo.
For data set [6], the system named is Rattus norvegicus. Briefly: Antihypertensive activity in […] rat model assessed as increase in diuresis at 25 mg/kg, po qd measured on day 1 post dose relative to control. Format: functional. Put shortly: as §1
In data set [7] the test system is Rattus norvegicus. Briefly: Antihypertensive activity in […] rat model assessed as increase in diuresis at 3 mg/kg, po qd measured on day 1 post dose relative to control. Type of data set: functional. Summed up:
as §1

In data set [8] the target is Somatostatin receptor type 2 (Homo sapiens, UniProt P30874). Briefly: Inhibition of Somatostatin receptor type 2 (unknown origin) at 10 uM by radioligand binding assay relative to control. Summed up:
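Run within a 115-assay off-target panel of enzyme and radioligand binding assays. Inhibition of somatostatin sst2 ligand binding was recorded at a single concentration of 10 μM.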

Sequence of Somatostatin receptor type 2 (P30874 whole entry): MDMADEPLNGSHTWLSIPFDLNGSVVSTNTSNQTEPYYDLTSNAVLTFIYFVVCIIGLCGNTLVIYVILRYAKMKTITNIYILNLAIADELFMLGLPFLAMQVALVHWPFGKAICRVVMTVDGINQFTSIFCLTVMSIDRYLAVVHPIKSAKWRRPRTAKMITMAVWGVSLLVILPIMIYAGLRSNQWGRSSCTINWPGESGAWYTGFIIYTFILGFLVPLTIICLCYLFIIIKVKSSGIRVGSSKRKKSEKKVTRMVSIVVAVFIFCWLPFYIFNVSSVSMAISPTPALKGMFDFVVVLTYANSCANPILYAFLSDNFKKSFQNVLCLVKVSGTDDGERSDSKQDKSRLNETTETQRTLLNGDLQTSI
Sequence of Sodium channel protein type 5 subunit alpha (Q14524 whole entry): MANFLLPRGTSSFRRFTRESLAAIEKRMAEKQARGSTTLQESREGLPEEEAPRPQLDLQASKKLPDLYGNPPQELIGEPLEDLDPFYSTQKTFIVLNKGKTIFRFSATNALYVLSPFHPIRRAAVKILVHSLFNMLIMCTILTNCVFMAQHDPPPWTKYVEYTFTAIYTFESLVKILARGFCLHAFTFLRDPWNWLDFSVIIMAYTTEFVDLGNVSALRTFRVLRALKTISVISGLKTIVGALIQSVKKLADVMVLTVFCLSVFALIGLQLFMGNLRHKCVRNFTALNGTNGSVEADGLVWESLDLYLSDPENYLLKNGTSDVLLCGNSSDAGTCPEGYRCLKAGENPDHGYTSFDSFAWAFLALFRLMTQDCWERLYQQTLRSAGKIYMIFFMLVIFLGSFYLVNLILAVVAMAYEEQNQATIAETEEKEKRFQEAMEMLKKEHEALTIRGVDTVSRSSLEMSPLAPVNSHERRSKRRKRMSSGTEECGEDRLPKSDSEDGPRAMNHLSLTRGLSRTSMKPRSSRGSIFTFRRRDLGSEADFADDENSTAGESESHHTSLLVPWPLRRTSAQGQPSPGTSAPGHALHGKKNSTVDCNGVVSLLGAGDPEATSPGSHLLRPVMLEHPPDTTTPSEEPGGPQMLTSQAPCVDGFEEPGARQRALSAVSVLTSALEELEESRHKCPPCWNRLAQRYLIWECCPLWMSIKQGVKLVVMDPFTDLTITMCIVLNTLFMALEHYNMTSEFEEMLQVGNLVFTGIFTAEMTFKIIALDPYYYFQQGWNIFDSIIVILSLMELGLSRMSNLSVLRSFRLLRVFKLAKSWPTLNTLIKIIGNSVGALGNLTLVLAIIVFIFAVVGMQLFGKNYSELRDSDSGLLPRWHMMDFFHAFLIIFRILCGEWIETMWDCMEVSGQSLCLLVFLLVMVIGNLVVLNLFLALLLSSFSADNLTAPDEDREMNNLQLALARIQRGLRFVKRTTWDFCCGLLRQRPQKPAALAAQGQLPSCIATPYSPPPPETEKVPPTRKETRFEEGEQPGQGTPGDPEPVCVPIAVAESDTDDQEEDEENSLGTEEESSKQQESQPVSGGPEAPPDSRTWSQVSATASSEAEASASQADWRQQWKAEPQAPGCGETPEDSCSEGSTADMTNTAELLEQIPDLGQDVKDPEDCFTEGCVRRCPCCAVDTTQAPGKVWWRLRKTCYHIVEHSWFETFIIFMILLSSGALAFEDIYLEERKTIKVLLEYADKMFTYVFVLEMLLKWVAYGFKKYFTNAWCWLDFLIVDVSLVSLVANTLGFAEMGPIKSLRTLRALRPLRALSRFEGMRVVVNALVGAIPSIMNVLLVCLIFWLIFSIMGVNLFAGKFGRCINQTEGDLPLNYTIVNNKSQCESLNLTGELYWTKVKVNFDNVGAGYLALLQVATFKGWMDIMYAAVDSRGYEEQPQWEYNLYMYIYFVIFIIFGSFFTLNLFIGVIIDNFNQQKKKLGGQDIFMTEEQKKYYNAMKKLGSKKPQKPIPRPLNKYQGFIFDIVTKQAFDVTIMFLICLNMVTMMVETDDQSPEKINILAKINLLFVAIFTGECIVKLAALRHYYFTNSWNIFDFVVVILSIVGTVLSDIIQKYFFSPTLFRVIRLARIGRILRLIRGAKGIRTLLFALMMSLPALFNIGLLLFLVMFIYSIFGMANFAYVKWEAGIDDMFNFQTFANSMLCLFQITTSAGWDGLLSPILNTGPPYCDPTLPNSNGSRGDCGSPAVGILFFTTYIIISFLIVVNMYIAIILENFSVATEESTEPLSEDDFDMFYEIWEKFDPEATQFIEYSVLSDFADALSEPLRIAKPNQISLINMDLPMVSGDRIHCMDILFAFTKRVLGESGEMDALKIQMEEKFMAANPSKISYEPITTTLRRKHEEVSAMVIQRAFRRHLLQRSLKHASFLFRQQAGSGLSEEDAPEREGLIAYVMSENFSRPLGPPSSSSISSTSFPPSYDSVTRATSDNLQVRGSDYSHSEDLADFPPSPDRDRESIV

By IC50 is commonly meant the point on the concentration scale where inhibition reaches its midpoint. For orientation: half-life means the time in which the quantity being followed falls by half. For orientation: inhibition means the change of the read-out against control, counted positive when it falls. Take `Cc1c([C@@H]2CN3CCN(C(=O)Cc4ccc(-n5cnnn5)cn4)C[C@H]3CO2)ccc(F)c1C#N`: the IC50 in data set [1] is 73 nM; in data set [4] it was above 30000 nM. Further, in data set [2], the remaining at 1.5 h came to 99%. The “fold change (FC)” value is 1.6 in data set [3], 1.05 in data set [6] and 1.4 in data set [7]. In addition, the half-life in data set [5] was 5 h. Also, the inhibition in data set [8] was above 50%.
